Measured values published in PMC11261800 (Heliyon, 2024).

System: HaCaT cells
Test: Proliferation of HaCaT keratinocytes, CCK-8
Type: cell-based, human
Conditions: 100 μM, positive control, 72 h, 0.4 % serum
Procedure, shortened: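 HaCaT keratinocytes, grown at 37 °C in DMEM with 10 % (v/v) FBS, were seeded at 5 × 10^3 cells/well and cultured for 24 h. They were then serum-starved for 24 h in DMEM with 0.4 % serum and exposed to test sample in the same medium for 72 h. After 2 h in 10 % CCK-8, A450 was read. Proliferative activity = (A2−A1)/(A3−A1) × 100 %, against untreated cells and cell-free blank; mean ± SD, n = 3.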

B1: Epidermal growth factor (protein, UniProt P01133 23-1207, looked up)
Pro-epidermal growth factor: PQHWSCPEGTLAGNGNSTCVGPAPFLIFSHGNSIFRIDTEGTNYEQLVVDAGVSVIMDFHYNEKRIYWVDLERQLLQRVFLNGSRQERVCNIEKNVSGMAINWINEEVIWSNQQEGIITVTDMKGNNSHILLSALKYPANVAVDPVERFIFWSSEVAGSLYRADLDGVGVKALLETSEKITAVSLDVLDKRLFWIQYNREGSNSLICSCDYDGGSVHISKHPTQHNLFAMSLFGDRIFYSTWKMKTIWIANKHTGKDMVRINLHSSFVPLGELKVVHPLAQPKAEDDTWEPEQKLCKLRKGNCSSTVCGQDLQSHLCMCAEGYALSRDRKYCEDVNECAFWNHGCTLGCKNTPGSYYCTCPVGFVLLPDGKRCHQLVSCPRNVSECSHDCVLTSEGPLCFCPEGSVLERDGKTCSGCSSPDNGGCSQLCVPLSPVSWECDCFPGYDLQLDEKSCAASGPQPFLLFANSQDIRHMHFDGTDYGTLLSQQMGMVYALDHDPVENKIYFAHTALKWIERANMDGSQRERLIEEGVDVPEGLAVDWIGRRFYWTDRGKSLIGRSDLNGKRSKIITKENISQPRGIAVHPMAKRLFWTDTGINPRIESSSLQGLGRLVIASSDLIWPSGITIDFLTDKLYWCDAKQSVIEMANLDGSKRRRLTQNDVGHPFAVAVFEDYVWFSDWAMPSVMRVNKRTGKDRVRLQGSMLKPSSLVVVHPLAKPGADPCLYQNGGCEHICKKRLGTAWCSCREGFMKASDGKTCLALDGHQLLAGGEVDLKNQVTPLDILSKTRVSEDNITESQHMLVAEIMVSDQDDCAPVGCSMYARCISEGEDATCQCLKGFAGDGKLCSDIDECEMGVPVCPPASSKCINTEGGYVCRCSEGYQGDGIHCLDIDECQLGEHSCGENASCTNTEGGYTCMCAGRLSEPGLICPDSTPPPHLREDDHHYSVRNSDSECPLSHDGYCLHDGVCMYIEALDKYACNCVVGYIGERCQYRDLKWWELRHAGHGQQQKVIVVAVCVVVLVMLLLLSLWGAHYYRTQKLLSKNPKNPYEESSRDVRSRRPADTEDGMSSCPQPWFVVIKEHQDLKNGGQPVAGEDGQAADGSMQPTSWRQEPQLCGMGTEQGCWIPVSSDKGSCPQVMERSFHMPSYGTQTLEGGVEKPHSLLSANPLWQQRALDPPHQMELTQ
modifications: Pro-epidermal growth factor
cell viability (proliferation of HaCaT keratinocytes): 106.76%
